A selection: hits, their analogues and other compounds. The true share with any hit is near 3.9%.
HTR2A ag = agonists of mouse serotonin 5-HT2A receptor (HTR2A) | P35363 | CHO-K1 mHTR2A beta-arrestin complementation, luminescence; percent of 30 µM serotonin response | activation, % at 7.6 µM | 360,000 compounds, 0.66% hits | AID 624169;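 active = activation above a run cutoff, the mean activation of all tested compounds plus 3 SD, cut at about 14% in these data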;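 also: 0% = plate median of compound wells and 100% = 30 µM serotonin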
CHRM1 antagonist = antagonists of human M1 muscarinic receptor; inhibition, % at 3 µM; P11229; AID 588852; CHO-K1 hM1, Fluo-8 calcium fluorescence, ACh EC80 antagonist; 360,000 compounds, 1.3% hits;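 active = percent inhibition above its own plate's cutoff, namely the mean of that plate's compound wells plus 3 SD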;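 also: peak over basal fluorescence ratio during 140 s after agonist addition; 0% = ACh EC80 plus DMSO and 100% = DMSO alone without agonist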
Target sequence (P11229 whole entry, looked up): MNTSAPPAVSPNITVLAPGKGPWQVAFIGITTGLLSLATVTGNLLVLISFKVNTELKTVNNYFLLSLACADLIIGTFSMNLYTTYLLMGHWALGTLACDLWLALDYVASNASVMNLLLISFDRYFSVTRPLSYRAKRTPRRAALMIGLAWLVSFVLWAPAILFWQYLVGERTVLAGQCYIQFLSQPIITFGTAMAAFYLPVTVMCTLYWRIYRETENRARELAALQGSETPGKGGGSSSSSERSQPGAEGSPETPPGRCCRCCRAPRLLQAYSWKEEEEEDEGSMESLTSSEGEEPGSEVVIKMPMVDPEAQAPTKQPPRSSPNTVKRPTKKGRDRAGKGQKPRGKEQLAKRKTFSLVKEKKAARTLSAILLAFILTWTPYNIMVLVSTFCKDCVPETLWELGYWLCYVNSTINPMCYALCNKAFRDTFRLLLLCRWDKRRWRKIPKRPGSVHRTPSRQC
TAAR1 antagonist = antagonists of human TAAR1; Q96RJ0; CHO RD-HGA16 TAAR1, Fluo-8 calcium fluorescence, antagonist; inhibition, % at 3 µM; 360,000 compounds, 1.5% hits;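 active = inhibition above a per-plate cutoff, the mean inhibition of test compounds on that plate plus 3 SD, cut at about 49% in these data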;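 also: 0% = DMSO plus EC80 beta-PEA response and 100% = DMSO alone without agonist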
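Material: CHO RD-HGA16 cells bearing hTAAR1; compound dosing: one-point dosing, 3 µM nominal final; schedule: dye loading 75 min at 37 °C, then 30 min room temperature; measured by: calcium fluorescence with Fluo-8; control set: vehicle and agonist controls; replication: n of 1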
TAAR1 agonist = agonists of human TAAR1. activation, % at 3 µM. 360,000 compounds, 0.99% hits. Q96RJ0. AID 624467. CHO RD-HGA16 TAAR1, Fluo-8 calcium fluorescence; vehicle wells 0%, saturating PEA agonist 100%;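 active = activation above the mean activation of all test compounds in the run plus 3 SD, cut at about 38% in these data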
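Test system: RD-HGA16 (CHO) cells co-expressing Gα16 and hTAAR1 / Benchmarks: DMSO vehicle as 0%, PEA at EC100 as 100% / Repeats: no replicates (n 1) / Measure: % activation from peak over basal fluorescence ratio, DMSO-to-PEA scaled / Timing: 17-24 h plating, Fluo-8 75 min 37 °C, 30 min RT / Technique: kinetic Fluo-8 calcium fluorescence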
M1 PAM = human CHRM1 positive allosteric modulation. CHO-K1 hM1, Fluo-8 calcium fluorescence, ACh EC20; 0% = ACh EC20, 100% = maximal ACh. activation, % at 3 µM. 360,000 compounds, 0.088% hits. AID 588819; in the data active = activation above about 19%, passing the limit was not always enough
M1 ag = activates human CHRM1 receptor; P11229; 360,000 compounds, 0.33% hits; AID 588814; activation, % at 3 µM; CHO-K1 hM1, Fluo-8 calcium fluorescence, agonist mode; 0% DMSO, 100% acetylcholine EC100;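 active = activation above the run's mean compound activation plus 3 SD, cut at about 16% in these data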;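 also: peak over basal fluorescence ratio within a 140 s kinetic read after compound addition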
TAAR1 ag conf = human TAAR1 agonism, confirmed | CHO RD-HGA16 TAAR1, Fluo-8 calcium fluorescence; scaled: DMSO 0%, maximal phenethylamine 100% | 2,400 compounds, 82% hits | AID 651783 | shares compounds with TAAR1 agonist | activation, % at 3 µM;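 active = activation above a cutoff set at the run's mean compound activation plus 3 SD, cut at about 39% in these data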
Ga16 ag counter = counter-screen for TAAR1 agonists: nonselective agonists in parental cells | shares compounds with TAAR1 agonist | CHO-Ga16 parental, Fluo-8 calcium fluorescence; normalized to maximal ATP response, DMSO zero | activation, % at 3 µM | 2,400 compounds, 50% hits | AID 651787;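 active = activation above the run cutoff, the mean activation over all tested wells plus 3 SD, cut at about 12% in these data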;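 also: 0% = DMSO wells and 100% = maximal ATP response on the peak over basal ratio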
TAAR1 desens = human TAAR1 agonist that also desensitizes the receptor; AID 651951; shares compounds with TAAR1 agonist; 2,400 compounds, 46% hits; CHO RD-HGA16 hTAAR1, Fluo-8 calcium, beta-PEA response inhibition; inhibition, % at 3 µM;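 active = inhibition above the run cutoff, the mean inhibition of all test compounds plus 3 SD, cut at about 49% in these data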;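 also: beta-PEA stimulus applied at its EC80; loss of beta-PEA calcium signal after compound pretreatment read as receptor desensitization; 0% = DMSO with beta-PEA at EC80 and 100% = DMSO alone without agonist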
Ga16 antag count = counter-screen for TAAR1 agonists: nonselective Ga16 antagonists; shares compounds with TAAR1 agonist; 2,400 compounds, 39% hits; inhibition, % at 3 µM; AID 651952; CHO-Ga16 ATP-induced calcium, Fluo-8 fluorescence;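 active = inhibition above the plate's mean compound inhibition plus 3 SD, computed per plate, cut at about 22% in these data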;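 also: 0% = EC80 ATP with DMSO and 100% = DMSO wells without ATP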
The depositor's hits bear a star; x = no result given.

SMILES | HTR2A ag | CHRM1 antagonist | TAAR1 antagonist | TAAR1 agonist | M1 PAM | M1 ag | TAAR1 ag conf | Ga16 ag counter | TAAR1 desens | Ga16 antag count
O=C(O)/C=C/C(=O)OC1CC2CCC1C2 (configuration not stated) | 7 | -13 | -1 | 6 | 6 | -2 | x | x | x | x
Cc1ccccc1-n1nnnc1SCC(=O)NC1CC1 | 4 | -10 | 1 | 0 | 7 | -1 | x | x | x | x
CC(Sc1ccsc1[N+](=O)[O-])C(=O)N1CCN(c2ccccn2)CC1 (configuration not stated) | -1 | 2 | 18 | 8 | -15 | -8 | x | x | x | x
Cc1ccc(Nc2nc(N)nc(N)c2N=O)cc1Cl | 0 | x | -1 | 75* | x | x | 109* | 29* | 37 | 1
C=CCNc1nc(-c2ccccc2)nc(-n2ccnc2)n1 | 4 | -10 | 24 | 46* | 1 | -7 | -4 | -1 | 0 | 11
O=Cc1[nH]c2ccccc2c1N(C(=O)CCl)c1ccc([N+](=O)[O-])cc1 | 0 | -3 | 52* | 56* | 10 | 7 | 70* | 44* | 73* | 53*
Cn1c(-c2ccc3c(c2)OCO3)cnc1NC(=O)CCC(=O)NCCc1ccccc1 | -1 | 3 | 24 | 47* | 1 | -6 | 40* | -1 | 9 | 10
O=C(/C=C/C(=O)N1CCc2ccccc2C1)N1CCc2ccccc2C1 | 12 | -9 | 47 | 82* | 2 | -5 | 87* | 3 | 58* | 8
COC(=O)C1=C(C)N(C)C(=NCc2ccc(OC)cc2)NC1c1cccc(C(F)(F)F)c1 (configuration not stated) | x | x | -6 | 13 | x | x | x | x | x | x
C=CCn1c(SCC(=O)N(CC)c2c(N)n(Cc3ccccc3)c(=O)[nH]c2=O)nnc1-c1ccccc1OC | 8 | 14 | -1 | 877* | -1 | -5 | 5 | 2 | -5 | 1
O=C(Nc1nnc(-c2ccccc2)o1)c1ccc(Cl)cc1 | 6 | -5 | 25 | 76* | 12 | 0 | 19 | 16* | 8 | 15
CCCN1Cc2cccc(C(=O)NC(CC(=O)OCC)c3ccc(OCC)c(OC)c3)c2C1=O (configuration not stated) | -1 | 3 | -3 | 1 | -2 | -7 | x | x | x | x
COc1ccc(NC(=O)C2CC(=O)NC(Nc3cccc(C)c3)=N2)cc1 (configuration not stated) | 0 | -6 | 8 | 51* | 5 | -2 | 54* | 3 | 14 | 8
CC1CC(C)CN(CCCSc2ccccc2)C1 (configuration not stated) | -4 | 2 | 1 | 2 | -8 | -14 | x | x | x | x
CC/C(=N\N=C(/CC)c1ccccc1N)c1ccccc1N | 2 | -6 | -27 | 0 | 3 | -2 | x | x | x | x
CCCCc1c(-c2ccc(OC)c(OC)c2)ncn1CCc1ccccc1OC | -6 | x | 58* | 59* | x | x | 64* | 7 | 68* | 42*
Cc1ccc(CNC(=O)CCSCc2ccccc2F)cc1 | -5 | 0 | -1 | 0 | -1 | -1 | x | x | x | x
O=C(CCCCC(=O)NN=Cc1ccc(Cl)cc1)NN=Cc1ccc(Cl)cc1 | 3 | -12 | -11 | 0 | 10 | 0 | x | x | x | x

Screening data from PubChem.
